Experimental data: ChEMBL document CHEMBL1122572, “Improved synthesis and antitumor evaluation of 5,8-dideazaisofolic acid and closely related analogues” (J Med Chem, 1984)

Experiments:
WiDr = test: In vitro inhibition of growth of the human gastrointestinal adenocarcinoma cells WIDR; assay type: functional, cell-based
Outline: (§1)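 Monodispersed growing cells (0.7-1 × 10^5 in 1 mL medium) were added to wells already holding 0–50 μL of drug solution. Drug was dissolved fresh in 0.1 M NaOH and diluted with pH 7.0 phosphate buffer. Cells were incubated 72–96 h at 37 °C in humidified 8% CO₂, trypsinized and counted on a Coulter counter. IC50 was the concentration giving 50% growth inhibition versus untreated controls.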

HT-29 = test: In vitro inhibition of growth of the human gastrointestinal adenocarcinoma cells HT-29; assay type: functional, cell-based; outline: as §1
SW480 = test: In vitro inhibition of growth of the human gastrointestinal adenocarcinoma cells SW480; assay type: functional, cell-based; outline: as §1
[1] = In vitro inhibition of growth of the human gastrointestinal adenocarcinoma cells HaTu80; assay type: functional; outline: as §1

Row | Compound | IC50 (HT-29) [µM] | IC50 (SW480) [µM] | IC50 (WiDr) [µM] | IC50 ([1]; Homo sapiens) [µM] | IC50 [1] [µM]
1 | Nc1nc(=O)c2cc(NCc3ccc(C(=O)NC(CCC(=O)O)C(=O)O)cc3)ccc2[nH]1 (stereo in doubt; form 1) | – | – | – | – | 4.5
2 | CN(Cc1ccc(C(=O)NC(CCC(=O)O)C(=O)O)cc1)c1ccc2nc(N)nc(O)c2c1 (centres undefined) | 3.2 | 5 | 6.3 | 4.8 | –
3 | Nc1nc(O)c2cc(N(C=O)Cc3ccc(C(=O)NC(CCC(=O)O)C(=O)O)cc3)ccc2n1 (centres undefined) | 100 | 150 | 195 | 95 | –
4 | Nc1nc(N)c2cc(NCc3ccc(C(=O)NC(CCC(=O)O)C(=O)O)cc3)ccc2n1 (centres undefined) | 0.2 | 0.2 | 0.2 | 0.15 | –

Continued, in another order:

Row | IC50 (HT-29) [µM] | IC50 (SW480) [µM] | Compound | IC50 (WiDr) [µM] | IC50 ([1]; Homo sapiens) [µM] | IC50 [1] [µM]
5 | 0.018 | 0.015 | CN(Cc1cnc2nc(N)nc(N)c2n1)c1ccc(C(=O)N[C@@H](CCC(=O)O)C(=O)O)cc1 [METHOTREXATE] | 0.025 | 0.009 | –
6 | 1.1 | 10 | Cc1c(NCc2ccc(C(=O)NC(CCC(=O)O)C(=O)O)cc2)ccc2nc(N)nc(O)c12 (centres undefined) | 4 | 4 | –
7 | 2.7 | 4.8 | Cc1c(N(C)Cc2ccc(C(=O)NC(CCC(=O)O)C(=O)O)cc2)ccc2nc(N)nc(O)c12 (centres undefined) | 4.8 | 3.6 | –
8 | > 300 | > 300 | Nc1nc(=O)c2cc(NCc3ccc(C(=O)N[C@H](CCC(=O)O)C(=O)O)cc3)ccc2[nH]1 | > 300 | > 300 | –
